Activity calls are given as the source filed them. No cut-off for these calls is given here.
Key:
Escherichia coli = assay: Binding affinity to Escherichia coli negative supercoiled pBR322 DNA at 10 uM after 12 hrs by ethidium bromide staining based agarose gel electrophoresis
Outline: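 Negatively supercoiled pBR322 (400 ng) in TE buffer pH 8.0 was incubated with compound at 10 μM for 12 h at room temperature. Loading buffer with sarkosyl was added. Samples were run on 1% agarose at 6 V/cm for 2.5 h in TAE pH 8.5, stained with ethidium bromide and photographed under UV.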

MDA-MB-231 = assay: Antiproliferative activity against human MDA-MB-231 cells after 72 hrs by XTT assay; assay type: functional, cell-based; conditions: MDA-MB-231, 72 h
Outline: (§1)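 Cells kept as monolayers in DMEM with 10% FBS, penicillin, streptomycin and amphotericin at 37°C, 5% CO2. Seeded at 5 x 10³ cells/well and exposed to compound for 72 h in medium with 10% FBS. XTT plus electron-coupling reagent added, 4 h at 37°C, absorbance read at 492 nm. Percent of control growth uses mean absorbance (n = 3). The 50% value is taken from the linear portion of the curve.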

[1] = Antiproliferative activity against human H1299 cells after 72 hrs by XTT assay; assay type: functional, cell-based; conditions: NCI-H1299, 72 h; outline: as §1
[2] = Antiproliferative activity against human PC3 cells after 72 hrs by XTT assay; assay type: functional, cell-based; conditions: PC-3, 72 h; outline: as §1
[3] = Antiproliferative activity against human HuH7 cells after 72 hrs by XTT assay; assay type: functional, cell-based; conditions: Huh-7, 72 h; outline: as §1
MRC5 [4] = assay: Antiproliferative activity against human MRC5 cells after 72 hrs by XTT assay; assay type: cell-based; conditions: MRC5, 72 h; outline: as §1
MRC5 [5] = assay: Selectivity index, ratio of IC50 for human MRC5 cells to IC50 for human MDA-MB-231 cells; assay type: functional
[6] = Selectivity index, ratio of IC50 for human MRC5 cells to IC50 for human H1299 cells; assay type: functional
MRC5 [7] = assay: Selectivity index, ratio of IC50 for human MRC5 cells to IC50 for human PC3 cells; assay type: functional
Huh-7 = assay: Selectivity index, ratio of IC50 for human MRC5 cells to IC50 for human HuH7 cells; assay type: functional
[8] = molecular target: T1, DNA topoisomerase 1 (Homo sapiens) (UniProt P11387); assay: Inhibition of human DNA topoisomerase 1-mediated relaxation of supercoiled pBR322 DNA at 100 uM after 30 mins by ethidium bromide staining based agarose gel electrophoresis
T1 sequence (whole entry): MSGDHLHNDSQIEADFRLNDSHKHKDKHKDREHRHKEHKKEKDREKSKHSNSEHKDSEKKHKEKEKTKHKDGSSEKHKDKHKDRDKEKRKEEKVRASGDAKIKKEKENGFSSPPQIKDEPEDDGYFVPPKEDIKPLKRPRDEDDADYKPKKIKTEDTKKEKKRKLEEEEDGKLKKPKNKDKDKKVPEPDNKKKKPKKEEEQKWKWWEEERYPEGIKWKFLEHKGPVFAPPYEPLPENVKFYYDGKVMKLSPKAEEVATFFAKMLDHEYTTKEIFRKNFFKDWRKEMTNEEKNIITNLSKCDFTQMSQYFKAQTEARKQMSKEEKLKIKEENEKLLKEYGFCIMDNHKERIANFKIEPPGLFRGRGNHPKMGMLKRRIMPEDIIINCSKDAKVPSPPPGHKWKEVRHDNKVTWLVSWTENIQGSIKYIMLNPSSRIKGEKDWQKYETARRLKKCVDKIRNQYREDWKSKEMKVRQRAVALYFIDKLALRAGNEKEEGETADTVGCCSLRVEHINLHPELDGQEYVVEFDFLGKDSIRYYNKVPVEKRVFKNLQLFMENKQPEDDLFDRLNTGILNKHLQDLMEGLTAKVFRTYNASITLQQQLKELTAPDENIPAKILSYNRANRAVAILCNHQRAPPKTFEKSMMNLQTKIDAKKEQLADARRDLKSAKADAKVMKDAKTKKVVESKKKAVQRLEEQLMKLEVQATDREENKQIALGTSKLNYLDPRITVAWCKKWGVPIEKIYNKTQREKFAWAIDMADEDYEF
Outline: (§2)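 Human topo I or topo II (2 units) was reacted with 0.2 μg supercoiled pBR322 in 20 μl Tris-HCl pH 7.5 containing KCl, DTT, EDTA, MgCl2 and BSA, with DMSO held at 0.5%, for 30 min at 37°C. The reaction was stopped with SDS. Samples were run on 1% agarose in Tris-acetate/EDTA at 1.5 V/cm for 2-3 h and stained with ethidium bromide. Relaxation was quantified by densitometry of the supercoiled band area.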

[9] = molecular target: T1, DNA topoisomerase 1 (Homo sapiens); assay: Inhibition of human DNA topoisomerase 1-mediated relaxation of supercoiled pBR322 DNA at 10 uM after 30 mins by ethidium bromide staining based agarose gel electrophoresis; outline: as §2
[10] = molecular target: DNA topoisomerase 2-alpha (Homo sapiens) (UniProt P11388); assay: Inhibition of human DNA topoisomerase 2-mediated relaxation of supercoiled pBR322 DNA at 100 uM after 30 mins by ethidium bromide staining based agarose gel electrophoresis; outline: as §2
Sequence of DNA topoisomerase 2-alpha (Homo sapiens) (P11388 whole entry): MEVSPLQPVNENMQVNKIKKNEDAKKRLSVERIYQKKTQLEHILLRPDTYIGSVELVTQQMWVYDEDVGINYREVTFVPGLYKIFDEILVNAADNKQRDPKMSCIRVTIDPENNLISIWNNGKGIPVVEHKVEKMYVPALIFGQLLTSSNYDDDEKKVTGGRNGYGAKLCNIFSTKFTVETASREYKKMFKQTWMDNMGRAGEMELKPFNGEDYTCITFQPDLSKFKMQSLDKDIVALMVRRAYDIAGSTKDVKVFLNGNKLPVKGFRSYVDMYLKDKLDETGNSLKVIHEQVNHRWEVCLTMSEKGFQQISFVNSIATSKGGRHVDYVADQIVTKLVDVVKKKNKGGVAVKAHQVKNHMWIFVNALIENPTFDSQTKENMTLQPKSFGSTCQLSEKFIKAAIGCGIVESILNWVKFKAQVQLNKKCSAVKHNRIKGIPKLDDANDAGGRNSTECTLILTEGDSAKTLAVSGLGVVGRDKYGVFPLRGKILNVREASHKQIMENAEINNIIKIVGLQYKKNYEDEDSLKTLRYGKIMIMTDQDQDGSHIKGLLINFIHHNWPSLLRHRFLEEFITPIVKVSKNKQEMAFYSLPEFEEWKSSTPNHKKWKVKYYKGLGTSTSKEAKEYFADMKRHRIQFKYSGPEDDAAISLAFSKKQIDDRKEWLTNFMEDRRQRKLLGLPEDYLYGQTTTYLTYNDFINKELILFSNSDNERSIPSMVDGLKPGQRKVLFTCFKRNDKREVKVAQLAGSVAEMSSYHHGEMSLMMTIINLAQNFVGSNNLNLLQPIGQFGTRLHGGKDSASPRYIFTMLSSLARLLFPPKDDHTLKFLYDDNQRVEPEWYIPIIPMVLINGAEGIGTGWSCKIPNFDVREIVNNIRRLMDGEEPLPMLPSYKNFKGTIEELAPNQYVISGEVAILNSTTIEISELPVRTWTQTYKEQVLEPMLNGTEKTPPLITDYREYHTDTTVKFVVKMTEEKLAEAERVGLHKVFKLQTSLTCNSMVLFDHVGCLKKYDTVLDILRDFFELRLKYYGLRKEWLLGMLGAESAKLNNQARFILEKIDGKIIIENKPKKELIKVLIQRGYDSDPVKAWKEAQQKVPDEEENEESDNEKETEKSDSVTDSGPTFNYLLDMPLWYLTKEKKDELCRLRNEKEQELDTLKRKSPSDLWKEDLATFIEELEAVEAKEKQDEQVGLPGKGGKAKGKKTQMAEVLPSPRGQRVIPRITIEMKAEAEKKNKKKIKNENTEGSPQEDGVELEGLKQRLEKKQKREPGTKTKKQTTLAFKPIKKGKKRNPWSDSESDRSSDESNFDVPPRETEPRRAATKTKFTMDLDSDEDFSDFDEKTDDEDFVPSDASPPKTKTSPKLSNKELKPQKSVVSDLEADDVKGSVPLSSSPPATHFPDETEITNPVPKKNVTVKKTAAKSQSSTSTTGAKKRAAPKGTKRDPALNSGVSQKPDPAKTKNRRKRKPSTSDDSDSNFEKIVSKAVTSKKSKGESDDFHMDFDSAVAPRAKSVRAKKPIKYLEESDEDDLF

[11] = molecular target: DNA topoisomerase 2-alpha (Homo sapiens) (UniProt P11388); assay: Inhibition of human DNA topoisomerase 2-mediated relaxation of supercoiled pBR322 DNA at 10 uM after 30 mins by ethidium bromide staining based agarose gel electrophoresis; outline: as §2

| Structure (SMILES) | Activity (Escherichia coli) | IC50 (MDA-MB-231) [µM] | IC50 [1] [µM] | IC50 [2] [µM] | IC50 [3] [µM] | IC50 (MRC5 [4]) [µM] | Ratio IC50 (MRC5 [5]) | Ratio IC50 [6] | Ratio IC50 (MRC5 [7]) | Ratio IC50 (Huh-7) | topoisomerase 1 inhibition (active/inactive) [8] | inhibition [9] | inhibition call (active/not active) [10] | topoisomerase 2 inhibition (active/not active) [11] | inhibition [10] |
| --- | --- | --- | --- | --- | --- | --- | --- | --- | --- | --- | --- | --- | --- | --- | --- |
| CN(C)CCCO/N=C/c1cccc2nc3c(nc12)-c1ccccc1/C3=N\OCCCN(C)C.Cl | inactive | 7.03 | 5.1 | 6.27 | 7.19 | 6.56 | 0.93 | 1.29 | 1.05 | 0.91 | Active | Active | Active | Active |  |
| CN(C)CCCO/N=C1\c2ccccc2-c2nc3c(CN4CCC(N5CCCCC5)CC4)cccc3nc21.Cl | inactive | 0.99 | 5.14 | 6.12 | 0.82 | 3.49 | 3.53 | 0.68 | 0.57 | 4.26 | Active | Active | Active | inactive |  |
| O=C1c2ccccc2-c2nc3c(C(=O)NCCN4CCCC4)cccc3nc21 | inactive | 6.55 | 11.2 | 12 | 8.51 | 7.99 | 1.22 | 0.71 | 0.67 | 0.94 | Active | Active | Active | inactive |  |
| CN(C)CCCO/N=C1\c2ccccc2-c2nc3c(CN4CCOCC4)cccc3nc21.Cl | inactive | 9.97 | 6.93 | 9.92 | 6.78 | 73.5 | 7.37 | 10.6 | 7.41 | 10.84 | Active | inactive |  | inactive | Active |
| CN(C)CCCO/N=C1\c2ccccc2-c2nc3c(C(=O)NCCN4CCOCC4)cccc3nc21.Cl | Active | 0.99 | 9.69 | 9.78 | 5.94 | 11.5 | 11.63 | 1.19 | 1.18 | 1.94 | Active | Active | Active | inactive |  |
| CN(C)CCNC(=O)c1cccc2nc3c(nc12)-c1ccccc1C3=O | inactive | 7.29 | 8.75 | 11 | 7.64 | 8.98 | 1.23 | 1.03 | 0.82 | 1.18 | Active | Active | Active | inactive |  |
| C(=N\OCCN1CCCC1)/c1cccc2nc3c(nc12)-c1ccccc1/C3=N\OCCN1CCCC1.Cl | Active | 1.01 | 6.02 | 5.17 | 0.78 | 0.91 | 0.9 | 0.15 | 0.18 | 1.17 | Active | Active | Active | Active |  |
| CN(C)CCCO/N=C1\c2ccccc2-c2nc3c(CN4CCCCC4)cccc3nc21.Cl | Active | 0.66 | 0.83 | 0.91 | 0.63 | 0.89 | 1.35 | 1.07 | 0.98 | 1.41 | Active | Active | Active | inactive |  |
| CN(C)CCCNC(=O)c1cccc2nc3c(nc12)-c1ccccc1C3=O | inactive | 7.04 | 7.82 | 10.2 | 7.7 | 9.07 | 1.29 | 1.16 | 0.89 | 1.18 | Active | inactive | Active | inactive |  |
| CN(C)CCCO/N=C1\c2ccccc2-c2nc3c(CN(C)C)cccc3nc21.Cl | Active | 0.9 | 0.81 | 0.78 | 0.75 | 0.88 | 0.98 | 1.09 | 1.13 | 1.17 | Active | Active | Active | inactive |  |

Reference: ChEMBL document CHEMBL3758117, “Discovery of indeno[1,2-b]quinoxaline derivatives as potential anticancer agents” (Eur J Med Chem, 2016)
